ChEMBL document CHEMBL1144702, “Synthesis and structure-activity relationship studies on tryprostatin A, an inhibitor of breast cancer resistance protein” (Bioorg Med Chem, 2008)

Test system: PC-3
Experiment: Cytotoxicity against human PC3 cells after 72 hrs by Cell Titer 96 Aqueous Non-Radioactive assay
Assay type: functional
Conditions: PC-3, 72 h
Method in brief: (§1)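 MCF7, NCI-H520 and PC-3 cells in RPMI-1640 + 10% FBS, 2 mM L-glutamine, 0.1 mM non-essential amino acids; 1 × 10^4 cells/well, 24 h at 37 °C, then drug in DMSO or EtOH (<1%) for 72 h. Cells under 50% survival at 100 μM retested over further concentrations for GI50. MTS/PMS read at 490 nm, blank subtracted, versus vehicle wells; quadruplicate or more.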
Molecule `COc1ccc2c(C[C@H]3NC(=O)[C@@H]4CCCN4C3=O)c(CC=C(C)C)[nH]c2c1` has a GI50 of 21.7 µM.

Test system: OVCAR-3
Experiment: Cytotoxicity against human OVCAR-3 cells
Assay type: functional
Conditions: not given
In the case of `COc1ccc2c(C[C@H]3NC(=O)[C@@H]4CCCN4C3=O)c(CC=C(C)C)[nH]c2c1`, the GI50 is reported as > 50 µM.

Test system: MCF7
Experiment: Cytotoxicity against human MCF7 cells at 10 uM after 72 hrs by Cell Titer 96 Aqueous Non-Radioactive assay
Assay type: functional
Conditions: MCF7, 72 h, read-out: Inhibition
Method in brief: (§2)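 MCF7, NCI-H520 or PC-3 cells (RPMI-1640, 10% FBS) plated 1 × 10^4/well, 24 h at 37 °C, exposed 72 h to drug at 10 or 100 μM in DMSO or EtOH vehicle (controls usually 0.2%). Survival by MTS/PMS formazan absorbance at 490 nm, plate blank subtracted, as percent of vehicle wells; quadruplicate; etoposide or m-AMSA positive controls.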
In the case of `COc1ccc2c(C[C@H]3NC(=O)[C@@H]4CCCN4C3=O)c(CC=C(C)C)[nH]c2c1`, the cell survival (% of vehicle control) at 10 µM is reported as > 100%.

Test system: HT-29
Experiment: Cytotoxicity against human HT29 cells
Assay type: functional
Conditions: not given
Work on `COc1ccc2c(C[C@H]3NC(=O)[C@@H]4CCCN4C3=O)c(CC=C(C)C)[nH]c2c1` yielded a GI50 of 16.1 µM.

Test system: PC-3
Experiment: Cytotoxicity against human PC3 cells at 100 uM after 72 hrs by Cell Titer 96 Aqueous Non-Radioactive assay
Assay type: functional
Conditions: PC-3, 72 h, read-out: Inhibition
Method in brief: as §2
For `COc1ccc2c(C[C@H]3NC(=O)[C@@H]4CCCN4C3=O)c(CC=C(C)C)[nH]c2c1`, the percent cell survival at 100 µM was > 100%.

Test system: BT-549
Experiment: Cytotoxicity against human BT549 cells
Assay type: functional
Conditions: not given
Work on `COc1ccc2c(C[C@H]3NC(=O)[C@@H]4CCCN4C3=O)c(CC=C(C)C)[nH]c2c1` yielded a GI50 of 9.77 µM.

Test system: PC-3
Experiment: Cytotoxicity against human PC3 cells at 10 uM after 72 hrs by Cell Titer 96 Aqueous Non-Radioactive assay
Assay type: functional
Conditions: PC-3, 72 h, read-out: Inhibition
Method in brief: as §2
With `COc1ccc2c(C[C@H]3NC(=O)[C@@H]4CCCN4C3=O)c(CC=C(C)C)[nH]c2c1` the percent cell survival relative to vehicle control at 10 µM was > 100%.

Test system: DU-145
Experiment: Cytotoxicity against human DU145 cells
Assay type: functional
Conditions: not given
With `COc1ccc2c(C[C@H]3NC(=O)[C@@H]4CCCN4C3=O)c(CC=C(C)C)[nH]c2c1` the GI50 was 40 µM.

Test system: MOLT-4
Experiment: Cytotoxicity against human MOLT4 cells
Assay type: functional
Conditions: not given
In the case of `COc1ccc2c(C[C@H]3NC(=O)[C@@H]4CCCN4C3=O)c(CC=C(C)C)[nH]c2c1`, the GI50 is reported as 12.2 µM.

Test system: IGROV-1
Experiment: Cytotoxicity against human IGROV1 cells
Assay type: functional
Conditions: not given
For `COc1ccc2c(C[C@H]3NC(=O)[C@@H]4CCCN4C3=O)c(CC=C(C)C)[nH]c2c1`, the GI50 was > 50 µM.

Test system: MCF7
Experiment: Cytotoxicity against human MCF7 cells after 72 hrs by Cell Titer 96 Aqueous Non-Radioactive assay
Assay type: functional
Conditions: MCF7, 72 h
Method in brief: as §1
In the case of `COc1ccc2c(C[C@H]3NC(=O)[C@@H]4CCCN4C3=O)c(CC=C(C)C)[nH]c2c1`, the GI50 is reported as 25.5 µM.

Test system: SR
Experiment: Cytotoxicity against human SR cells
Assay type: functional
Conditions: not given
In the case of `COc1ccc2c(C[C@H]3NC(=O)[C@@H]4CCCN4C3=O)c(CC=C(C)C)[nH]c2c1`, the GI50 is reported as 11.3 µM.

Test system: EKVX
Experiment: Cytotoxicity against human EKVX cells
Assay type: functional
Conditions: not given
With `COc1ccc2c(C[C@H]3NC(=O)[C@@H]4CCCN4C3=O)c(CC=C(C)C)[nH]c2c1` the GI50 was > 50 µM.

Test system: not listed separately
Experiment: Cytotoxicity against human HL60 (TB) cells
Assay type: functional
Conditions: HL-60
`COc1ccc2c(C[C@H]3NC(=O)[C@@H]4CCCN4C3=O)c(CC=C(C)C)[nH]c2c1` gave a GI50 of 35 µM.

Test system: not listed separately
Experiment: Cytotoxicity against human H520 cells at 100 uM after 72 hrs by Cell Titer 96 Aqueous Non-Radioactive assay
Assay type: functional
Conditions: NCI-H520, 72 h, read-out: Inhibition
Method in brief: as §2
With `COc1ccc2c(C[C@H]3NC(=O)[C@@H]4CCCN4C3=O)c(CC=C(C)C)[nH]c2c1` the cell survival (% of vehicle control) at 100 µM was > 100%.

Test system: LOX IMVI
Experiment: Cytotoxicity against human LOX IMVI cells
Assay type: functional
Conditions: not given
For `COc1ccc2c(C[C@H]3NC(=O)[C@@H]4CCCN4C3=O)c(CC=C(C)C)[nH]c2c1`, the GI50 was 33.5 µM.

Test system: UO-31
Experiment: Cytotoxicity against human UO31 cells
Assay type: functional
Conditions: not given
Molecule `COc1ccc2c(C[C@H]3NC(=O)[C@@H]4CCCN4C3=O)c(CC=C(C)C)[nH]c2c1` has a GI50 of 27.3 µM.

Test system: K562
Experiment: Cytotoxicity against human K562 cells
Assay type: functional
Conditions: not given
In the case of `COc1ccc2c(C[C@H]3NC(=O)[C@@H]4CCCN4C3=O)c(CC=C(C)C)[nH]c2c1`, the GI50 is reported as 17.7 µM.

Test system: not listed separately
Experiment: Inhibition of tubulin polymerization in presence of microtubule-associated proteins at 60 uM
Conditions: not given
Method in brief: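 Tubulin containing MAPs in PME buffer (100 mM PIPES pH 6.9, 2 mM EGTA, 1 mM MgSO4) with GTP and drug in DMSO, tubulin added last; 37 °C, absorbance change at 351 nm over 10 min. Drug concentration varied across runs for delta absorbance versus concentration curves; colchicine standard curves made for each tubulin batch.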
With `COc1ccc2c(C[C@H]3NC(=O)[C@@H]4CCCN4C3=O)c(CC=C(C)C)[nH]c2c1` the inhibition was < 2%.

Test system: not listed separately
Experiment: Cytotoxicity against human H520 cells at 10 uM after 72 hrs by Cell Titer 96 Aqueous Non-Radioactive assay
Assay type: functional
Conditions: NCI-H520, 72 h, read-out: Inhibition
Method in brief: as §2
In the case of `COc1ccc2c(C[C@H]3NC(=O)[C@@H]4CCCN4C3=O)c(CC=C(C)C)[nH]c2c1`, the percent cell survival relative to vehicle at 10 µM is reported as > 100%.

Test system: not listed separately
Experiment: Cytotoxicity against human […]
Assay type: functional
Conditions: not given
`COc1ccc2c(C[C@H]3NC(=O)[C@@H]4CCCN4C3=O)c(CC=C(C)C)[nH]c2c1` gave a GI50 of 13 µM.

Test system: RPMI-8226
Experiment: Cytotoxicity against human RPMI8226 cells
Assay type: functional
Conditions: not given
`COc1ccc2c(C[C@H]3NC(=O)[C@@H]4CCCN4C3=O)c(CC=C(C)C)[nH]c2c1` gave a GI50 of 7.76 µM.

Test system: COLO 205
Experiment: Cytotoxicity against human COLO205 cells
Assay type: functional
Conditions: not given
For `COc1ccc2c(C[C@H]3NC(=O)[C@@H]4CCCN4C3=O)c(CC=C(C)C)[nH]c2c1`, the GI50 was 12.4 µM.

Test system: MCF7
Experiment: Cytotoxicity against human MCF7 cells at 100 uM after 72 hrs by Cell Titer 96 Aqueous Non-Radioactive assay
Assay type: functional
Conditions: MCF7, 72 h, read-out: Inhibition
Method in brief: as §2
For `COc1ccc2c(C[C@H]3NC(=O)[C@@H]4CCCN4C3=O)c(CC=C(C)C)[nH]c2c1`, the cell survival (% of vehicle control) at 100 µM was > 100%.

Test system: CCRF-CEM
Experiment: Cytotoxicity against human CCRF-CEM cells
Assay type: functional
Conditions: not given
In the case of `COc1ccc2c(C[C@H]3NC(=O)[C@@H]4CCCN4C3=O)c(CC=C(C)C)[nH]c2c1`, the GI50 is reported as 11.9 µM.
